Experiments:
Format in all cases: functional
Staphylococcus aureus [1] = experiment: Antibacterial activity against methicillin-resistant Staphylococcus aureus ATCC 33591 after 24 hrs by broth microdilution method; conditions: ATCC 33591, 24 h
Method in brief: (§1)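 Broth microdilution following NCCLS M7-A6 (2003), with inoculum at the recommended densities. Isolates were placed into panel wells with an autoinoculator and grown in cation-adjusted Mueller-Hinton broth at 35°C in ambient air for overnight to 24 h. Panels were read by eye, and the MIC was taken as no visible growth.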

Staphylococcus aureus [2] = experiment: Antibacterial activity against methicillin-resistant Staphylococcus aureus 78-13607A after 24 hrs by broth microdilution method; method in brief: as §1
Staphylococcus aureus [3] = experiment: Antibacterial activity against linezolid-resistant Staphylococcus aureus 106-12591A isolate after 24 hrs by broth microdilution method; method in brief: as §1
Staphylococcus aureus [4] = experiment: Antibacterial activity against oxacillin-susceptible Staphylococcus aureus ATCC 29213 after 24 hrs by broth microdilution method; conditions: ATCC 29213, 24 h; method in brief: as §1
Staphylococcus aureus [5] = experiment: Antibacterial activity against oxacillin-resistant Staphylococcus aureus ATCC 33591 after 24 hrs by broth microdilution method; conditions: ATCC 33591, 24 h; method in brief: as §1
[6] = test system: Staphylococcus epidermidis; experiment: Antibacterial activity against oxacillin-susceptible Staphylococcus epidermidis isolate 12-1788A isolate after 24 hrs by broth microdilution method
[7] = test system: Staphylococcus haemolyticus; experiment: Antibacterial activity against oxacillin-resistant Staphylococcus haemolyticus 107-1240C isolate after 24 hrs by broth microdilution method; method in brief: as §1
Enterococcus faecalis [8] = experiment: Antibacterial activity against ampicillin and vancomycin-susceptible Enterococcus faecalis ATCC 29212 after 24 hrs by broth microdilution method; conditions: ATCC 29212, 24 h; method in brief: as §1
Enterococcus faecium [9] = experiment: Antibacterial activity against ampicillin and vancomycin-resistant Enterococcus faecium 24-45A isolate after 24 hrs by broth microdilution method; method in brief: as §1
Streptococcus pneumoniae [10] = experiment: Antibacterial activity against penicillin-intermediate resistant Streptococcus pneumoniae ATCC 49619 after 24 hrs by broth microdilution method; conditions: ATCC 49619, 24 h; method in brief: as §1
Streptococcus pneumoniae [11] = experiment: Antibacterial activity against penicillin-resistant Streptococcus pneumoniae 33-50B isolate after 24 hrs by broth microdilution method; method in brief: as §1
Corynebacterium jeikeium = experiment: Antibacterial activity against Corynebacterium jeikeium 15-196A isolate after 24 hrs by broth microdilution method
Method in brief: (§2)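 Broth microdilution following NCCLS M7-A6 (2003) inocula; isolates transferred aseptically into panel wells with an autoinoculator; cation-adjusted Mueller-Hinton broth; incubated overnight to 24 h at 35°C in ambient air; panels read by eye, MIC taken as lowest concentration with no visible growth.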

Bacillus cereus = experiment: Antibacterial activity against Bacillus cereus 24-59A isolate after 24 hrs by broth microdilution method
Streptococcus pyogenes = experiment: Antibacterial activity against erythromycin-resistant Streptococcus pyogenes 91-8747 isolate after 24 hrs by broth microdilution method; method in brief: as §1
Streptococcus mitis = experiment: Antibacterial activity against penicillin-resistant Streptococcus mitis 61-2900C isolate after 24 hrs by broth microdilution method; method in brief: as §1
Pseudomonas aeruginosa = experiment: Antibacterial activity against sPseudomonas aeruginosa ATCC 27853 after 24 hrs by broth microdilution method; conditions: ATCC 27853, 24 h; method in brief: as §2
Escherichia coli = experiment: Antibacterial activity against sEscherichia coli ATCC 25922 after 24 hrs by broth microdilution method; conditions: ATCC 25922, 24 h; method in brief: as §2
Staphylococcus aureus [12] = experiment: Antibacterial activity against mupirocin-resistant Staphylococcus aureus 4-90A isolate after 24 hrs by broth microdilution method; method in brief: as §1
Staphylococcus aureus [13] = experiment: Antibacterial activity against quinupristin/dalfopristin-resistant Staphylococcus aureus 300-12053A isolate after 24 hrs by broth microdilution method; method in brief: as §1
Staphylococcus [14] = experiment: Antibacterial activity against mupirocin-resistant coagulase negative Staphylococcus 63-18A isolate after 24 hrs by broth microdilution method; method in brief: as §1
Staphylococcus [15] = experiment: Antibacterial activity against quinupristin/dalfopristin-resistant coagulase negative Staphylococcus 90-10840A isolate after 24 hrs by broth microdilution method; method in brief: as §1
Staphylococcus [16] = experiment: Antibacterial activity against coagulase negative linezolid-resistant Staphylococcus 82-1645A isolate after 24 hrs by broth microdilution method; method in brief: as §1
Enterococcus faecalis [17] = experiment: Antibacterial activity against vancomycin-resistant Enterococcus faecalis 48-22D isolate with vanA phenotype after 24 hrs by broth microdilution method; method in brief: as §1
Enterococcus faecalis [18] = experiment: Antibacterial activity against vancomycin-resistant Enterococcus faecalis 82-876D with vanB phenotype isolate after 24 hrs by broth microdilution method; method in brief: as §1
Enterococcus faecalis [19] = experiment: Antibacterial activity against linezolid-resistant Enterococcus faecalis 15-5341 isolate after 24 hrs by broth microdilution method; method in brief: as §1
Enterococcus faecalis [20] = experiment: Antibacterial activity against gentamycin and streptomycin-resistant Enterococcus faecalis 39-11D isolate after 24 hrs by broth microdilution method; method in brief: as §1
Enterococcus faecium [21] = experiment: Antibacterial activity against vancomycin-resistant Enterococcus faecium 103-1232D isolate with vanB phenotype after 24 hrs by broth microdilution method; method in brief: as §1
Enterococcus faecium [22] = experiment: Antibacterial activity against vancomycin-resistant Enterococcus faecium 15-206A isolate with vanA phenotype after 24 hrs by broth microdilution method; method in brief: as §1
Enterococcus faecium [23] = experiment: Antibacterial activity against linezolid-resistant Enterococcus faecium 11-4103A isolate after 24 hrs by broth microdilution method; method in brief: as §1
Enterococcus faecium [24] = experiment: Antibacterial activity against quinupristin/dalfopristin-resistant Enterococcus faecium 65-1208A isolate after 24 hrs by broth microdilution method; method in brief: as §1
Bacillus sp. [25] = experiment: Antibacterial activity against tetracycline-resistant Bacillus sp. 107-1461D isolate after 24 hrs by broth microdilution method; conditions: Bacillus sp. (in: firmicutes); method in brief: as §1
Bacillus sp. [26] = experiment: Antibacterial activity against trimethoprim/sulfamethaxazole-resistant Bacillus sp. 67-1057A isolate after 24 hrs by broth microdilution method; conditions: Bacillus sp. (in: firmicutes); method in brief: as §1
Bacillus sp. [27] = experiment: Antibacterial activity against erythromycin-resistant Bacillus sp. 32-2406A isolate after 24 hrs by broth microdilution method; conditions: Bacillus sp. (in: firmicutes); method in brief: as §1
Streptococcus pneumoniae [28] = experiment: Antibacterial activity against multidrug resistant Streptococcus pneumoniae 68-2307B isolate after 24 hrs by broth microdilution method; method in brief: as §1
Streptococcus pneumoniae [29] = experiment: Antibacterial activity against erythromycin and clindamycin-resistant Streptococcus pneumoniae 4-38B isolate after 24 hrs by broth microdilution method; method in brief: as §1
Streptococcus pneumoniae [30] = experiment: Antibacterial activity against erythromycin-resistant and clindamycin-susceptible Streptococcus pneumoniae 35-405B isolate after 24 hrs by broth microdilution method; method in brief: as §1
Corynebacterium sp. [31] = experiment: Antibacterial activity against doxycyclin-resistant Corynebacterium sp. 105-1513C isolate after 24 hrs by broth microdilution method; method in brief: as §1
Corynebacterium sp. [32] = experiment: Antibacterial activity against streptomycin-resistant Corynebacterium sp. 61-5454A isolate after 24 hrs by broth microdilution method; method in brief: as §1
Corynebacterium sp. [33] = experiment: Antibacterial activity against rifampin-resistant Corynebacterium sp. 58-9161A isolate after 24 hrs by broth microdilution method; method in brief: as §1
Streptococcus [34] = experiment: Antibacterial activity against erythromycin and clindamycin-resistant beta-haemolytic sStreptococcus 91-526D isolate after 24 hrs by broth microdilution method; method in brief: as §1
Streptococcus [35] = experiment: Antibacterial activity against erythromycin-resistant and clindamycin-susceptible beta-haemolytic sStreptococcus 109-820D isolate after 24 hrs by broth microdilution method; method in brief: as §1
Streptococcus [36] = experiment: Antibacterial activity against levofloxacin-resistant beta-haemolytic sStreptococcus 19-756A isolate after 24 hrs by broth microdilution method; method in brief: as §1
Streptococcus [37] = experiment: Antibacterial activity against mupirocin-resistant viridans group sStreptococcus 32-2395A isolate after 24 hrs by broth microdilution method; method in brief: as §1
Streptococcus [38] = experiment: Antibacterial activity against levafloxacin-resistant viridans group Streptococcus 107-6380A isolate after 24 hrs by broth microdilution method; method in brief: as §1
Streptococcus [39] = experiment: Antibacterial activity against linezolid-resistant viridans group Streptococcus 27-2832A isolate after 24 hrs by broth microdilution method; method in brief: as §1
Streptococcus [40] = experiment: Antibacterial activity against multidrug-resistant viridans group Streptococcus 58-1602D isolate after 24 hrs by broth microdilution method; method in brief: as §1
Streptococcus pneumoniae [41] = experiment: Antibacterial activity against levofloxacin-resistant Streptococcus pneumoniae 2-2784A isolate after 24 hrs by broth microdilution method; method in brief: as §1

Measured: MIC

CCC[C@@H]1C[C@@H](C(=O)N[C@@H]([C@H]2O[C@H](SC)[C@H](O)[C@@H](O)[C@H]2O)[C@H](C)Cl)N(C)C1 [CLINDAMYCIN]
0.12 µg/mL: Staphylococcus aureus [2]
> 8 µg/mL: Staphylococcus aureus [1]

CN(C)[C@@H]1C(O)=C(C(N)=O)C(=O)[C@@]2(O)C(O)=C3C(=O)c4c(O)cccc4[C@@](C)(O)[C@H]3C[C@@H]12 [TETRACYCLINE]
≤ 16 µg/mL: Staphylococcus aureus [2]
> 8 µg/mL: Staphylococcus aureus [1]

O=C(O)c1cn(C2CC2)c2cc(N3CCNCC3)c(F)cc2c1=O [CIPROFLOXACIN]
0.5 µg/mL: Staphylococcus aureus [1]
> 4 µg/mL: Staphylococcus aureus [2]

CCCCCCCCCCCCO[C@@H]1O[C@@H](C)[C@H](O[C@@H]2O[C@@H](C)[C@H](OC(C)=O)[C@@H](O[C@@H]3O[C@@H](C)[C@H](OC(C)=O)[C@@H](O[C@@H]4O[C@@H](C)[C@H](OC(C)=O)[C@@H](O)[C@H]4O)[C@H]3OC(C)=O)[C@H]2O)[C@@H](O)[C@H]1O
32 µg/mL: [7] | Corynebacterium jeikeium
1 µg/mL: Staphylococcus aureus [2]
16 µg/mL: Corynebacterium sp. [31] | Corynebacterium sp. [32] | Corynebacterium sp. [33]
> 32 µg/mL: [6] | Pseudomonas aeruginosa | Escherichia coli | Staphylococcus [14] | Staphylococcus [15] | Staphylococcus [16]
> 2 µg/mL: Staphylococcus aureus [12]
4 µg/mL: Staphylococcus aureus [4] | Streptococcus pneumoniae [10] | Streptococcus pneumoniae [11] | Streptococcus pyogenes | Streptococcus mitis | Streptococcus pneumoniae [28] | Streptococcus pneumoniae [29] | Streptococcus pneumoniae [30] | Streptococcus [34] | Streptococcus [35] | Streptococcus [36] | Streptococcus [37] | Streptococcus [38] | Streptococcus [39] | Streptococcus [40]
0.5 µg/mL: Staphylococcus aureus [1]
not listed: Streptococcus pneumoniae [41]
2 µg/mL: all other assays above

O=C(N[C@H](CO)[C@H](O)c1ccc([N+](=O)[O-])cc1)C(Cl)Cl [CHLORAMPHENICOL]
> 16 µg/mL: Staphylococcus aureus [1]

CN[C@H](CC(C)C)C(=O)N[C@H]1C(=O)N[C@@H](CC(N)=O)C(=O)N[C@H]2C(=O)N[C@H]3C(=O)N[C@H](C(=O)N[C@H](C(=O)O)c4cc(O)cc(O)c4-c4cc3ccc4O)[C@H](O)c3ccc(c(Cl)c3)Oc3cc2cc(c3O[C@@H]2O[C@H](CO)[C@@H](O)[C@H](O)[C@H]2O[C@H]2C[C@](C)(N)[C@H](O)[C@H](C)O2)Oc2ccc(cc2Cl)[C@H]1O [VANCOMYCIN]
1 µg/mL: [7] | Enterococcus faecalis [8] | Streptococcus pneumoniae [10] | Streptococcus pneumoniae [11] | Corynebacterium jeikeium | Streptococcus pyogenes | Streptococcus mitis | Pseudomonas aeruginosa | Escherichia coli
not listed: Staphylococcus aureus [1] | Staphylococcus aureus [2] | Staphylococcus aureus [3] | Staphylococcus aureus [4] | Staphylococcus aureus [5] | [6] | Enterococcus faecium [9] | Bacillus cereus | Staphylococcus aureus [12] | Staphylococcus aureus [13] | Enterococcus faecium [21] | Enterococcus faecium [22] | Enterococcus faecium [23] | Enterococcus faecium [24] | Corynebacterium sp. [31] | Corynebacterium sp. [32] | Corynebacterium sp. [33]
0.5 µg/mL: all other assays above

CO[C@H]1/C=C/O[C@@]2(C)Oc3c(C)c(O)c4c(O)c(c(/C=N/N5CCN(C)CC5)c(O)c4c3C2=O)NC(=O)/C(C)=C\C=C\[C@H](C)[C@H](O)[C@@H](C)[C@@H](O)[C@@H](C)[C@H](OC(C)=O)[C@@H]1C [RIFAMPIN]
≤ 0.25 µg/mL: Staphylococcus aureus [1] | Staphylococcus aureus [2]
